Results on 13 molecules are retold here after ChEMBL document CHEMBL2440101, “Total syntheses and cytotoxicity of kealiiquinone, 2-deoxy-2-aminokealiiquinone and analogs” (Bioorg Med Chem Lett, 2013).

For the test, the system named is MCF7. In words: Cytotoxicity against human MCF7 cells after 96 hrs by MTT assay. The format is functional, cell-based. Particulars: MCF7, 96 h. Put shortly: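 MCF7 breast cancer cells; MTT growth assay with cisplatin as positive control. IC50 taken from cytotoxicity (concentration-response) plots and reported with SEM.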
Turning to `COC1=C(OC)C(=O)c2c(cc3c([nH]c(=O)n3C)c2-c2ccc(OC)cc2)C1=O`, the IC50 amounted to 91.9 µM. In the case of `COC1=C(OC)C(=O)c2c(cc3c(nc(N)n3C)c2-c2ccc(OC)cc2)C1=O`, the IC50 turned out to be 43.8 µM.

Turning to `COc1ccc(-c2c3cc(OC)c(OC)cc3cc3c2nc(N)n3C)cc1`, the IC50 came to 28.8 µM.

As for `COc1ccc(-c2c3nc(N)n(C)c3cc3cc(OC)c(OC)c(OC)c23)cc1`, the IC50 was over 100 µM. On to `COc1ccc(-c2c3cc(OCc4ccccc4)c(OC)cc3cc3c2ncn3C)cc1`, for which the IC50 stood at 92 µM. Regarding `COc1ccc(-c2c3cc(OC)c(OC)cc3cc3c2ncn3C)cc1`, half-maximal inhibition (IC50) required 28 µM. On to `COc1ccc(-c2c3ncn(C)c3cc3cc(OC)c(OC)c(OC)c23)cc1`, for which the IC50 was 99.8 µM. Regarding `COC1=C(OC)C(=O)c2c(cc3c(ncn3C)c2-c2ccc(OC)cc2)C1=O`, the IC50 was found to be 41.1 µM. The same measure for `COc1ccc(-c2c3[nH]c(=O)n(C)c3cc3cc(OC)c(OC)c(OC)c23)cc1`: 29.9 µM.

`COc1ccc(-c2c3cc(OC)c(OC)c(OC)c3cc3c2nc(N)n3C)cc1`: inhibition was half-maximal at 22.7 µM (IC50). The same measure for `COc1ccc(-c2c3cc(OC)c(OC)c(OC)c3cc3c2ncn3C)cc1`: 68.2 µM. With `COc1ccc(-c2c3cc(O)c(OC)cc3cc3c2ncn3C)cc1` the figure was over 100 µM. In turn, `COc1ccc(-c2c3cc(O)c(OC)cc3cc3c2[nH]c(=N)n3C)cc1` [KEALIININE A] returned an IC50 of 23.4 µM.
